# Source: PubChem
# CHO parental Ca: counter-screen: ATP calcium response change in parental CHO cells; parental CHO-K1, ATP-induced calcium, Fluo-8 fluorescence; inhibition, % at 5.6 µM; 330,000 compounds, 0.63% hits; AID 463079;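 active = inhibition above that plate's mean sample inhibition plus 3 SD, cut at about 26% in these data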;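 note: 0% = ATP-challenged DMSO wells and 100% = DMSO wells without ATP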
#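 Assay system: parental CHO cells; Read-out basis: percent inhibition of ATP-evoked calcium rise, normalized to controls; Benchmarks: ATP and no-ATP DMSO wells; Compound dosing: single nominal dose of 5.6 µM per compound; Signal: Fluo-8 calcium dye fluorescence; Also added: ATP as calcium-mobilizing challenge; Repeats: singlicate.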
# OX1R antag-1: antagonists of human orexin 1 receptor; 330,000 compounds, 0.43% hits; inhibition, % at 5 µM; CHO/OX1R cells, Fluo-8 calcium fluorescence, orexin A; O43613; AID 434989;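 active = inhibition above its plate's threshold, mean inhibition of all tested compounds on the plate plus 3 SD, cut at about 37% in these data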;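 note: 0% = orexin A challenge wells and 100% = SB-334867-A antagonist wells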
# Target sequence (O43613 whole entry, looked up): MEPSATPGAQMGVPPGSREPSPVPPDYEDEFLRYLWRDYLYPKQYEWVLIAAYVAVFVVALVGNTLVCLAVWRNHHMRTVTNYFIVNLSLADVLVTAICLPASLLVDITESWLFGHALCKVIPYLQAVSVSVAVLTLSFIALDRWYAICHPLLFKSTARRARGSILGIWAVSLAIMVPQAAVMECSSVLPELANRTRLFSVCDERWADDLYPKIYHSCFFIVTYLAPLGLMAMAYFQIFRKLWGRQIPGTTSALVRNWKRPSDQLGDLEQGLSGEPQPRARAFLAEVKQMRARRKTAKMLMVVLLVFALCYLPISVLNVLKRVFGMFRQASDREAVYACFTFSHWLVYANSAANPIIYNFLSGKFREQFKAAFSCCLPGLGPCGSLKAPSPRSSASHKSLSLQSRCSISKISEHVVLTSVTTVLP
# GalR3 antagonist: human GalR3 antagonism; O60755; HEK293 GalR3-CNG cAMP membrane potential fluorescence; galR3 body fused to GalR1 C-terminus; inhibition, % at 3 µM; 360,000 compounds, 0.44% hits; AID 651719;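 active = inhibition above the screen-wide average plus 3 SD, cut at about 13% in these data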;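 note: forskolin and galanin both at EC90 stimulate the cells; cAMP rise reported by CNG channel membrane potential dye signal; 0% = forskolin plus galanin with DMSO and 100% = forskolin alone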
# Target sequence (O60755 1-299 limits assumed): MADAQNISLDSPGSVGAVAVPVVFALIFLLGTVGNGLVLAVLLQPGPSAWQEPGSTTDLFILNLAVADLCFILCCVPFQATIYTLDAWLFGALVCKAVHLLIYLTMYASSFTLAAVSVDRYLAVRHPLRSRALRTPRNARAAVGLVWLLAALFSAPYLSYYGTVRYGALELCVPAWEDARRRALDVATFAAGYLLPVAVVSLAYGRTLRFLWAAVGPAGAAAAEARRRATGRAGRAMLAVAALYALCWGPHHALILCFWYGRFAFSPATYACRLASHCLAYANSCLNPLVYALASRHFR
# OX1R antag-2: antagonists of human orexin 1 receptor (OX1R); inhibition, % at 6.6 µM; OX1R-expressing cells, FRET antagonist read-out; 330,000 compounds, 1.8% hits; in the data active = inhibition mostly above about 38%, no sharp cut-off; inactive = mostly below about 40%;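 note: 0% = agonist challenge alone and 100% = reference antagonist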
# TAAR1 antagonist: human TAAR1 antagonism; Q96RJ0; 360,000 compounds, 1.5% hits; CHO RD-HGA16 TAAR1, Fluo-8 calcium fluorescence, antagonist; inhibition, % at 3 µM;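 active = inhibition above a per-plate cutoff, the mean inhibition of test compounds on that plate plus 3 SD, cut at about 49% in these data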;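 note: 0% = DMSO plus EC80 beta-PEA response and 100% = DMSO alone without agonist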
#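 Test system: RD-HGA16 CHO cells with stable hTAAR1 and Gα16 / Probe or stimulus: EC80 β-phenethylamine stimulus / Times: seeding 17-24 h prior, 75-min 37 °C, 30-min RT dye loading / Detection: Fluo-8 calcium-sensitive fluorescence / Read-out basis: % inhibition scaled between DMSO and EC80 PEA controls / Repeats: singlicate, one well per test compound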
# TAAR1 ag: agonists of human TAAR1 | CHO RD-HGA16 TAAR1, Fluo-8 calcium fluorescence; vehicle wells 0%, saturating PEA agonist 100% | activation, % at 3 µM | 360,000 compounds, 0.99% hits;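 active = activation above the mean activation of all test compounds in the run plus 3 SD, cut at about 38% in these data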
#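 Test system: RD-HGA16 (CHO) cells co-expressing Gα16 and hTAAR1 / Benchmarks: DMSO vehicle as 0%, PEA at EC100 as 100% / Repeats: no replicates (n 1) / Measure: % activation from peak over basal fluorescence ratio, DMSO-to-PEA scaled / Timing: 17-24 h plating, Fluo-8 75 min 37 °C, 30 min RT / Technique: kinetic Fluo-8 calcium fluorescence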
# The depositor's hits bear a star; nt = no result given. Most compounds without a hit are left out; they make up all but 4.2% or so of the library.
SMILES,CHO parental Ca,OX1R antag-1,GalR3 antagonist,OX1R antag-2,TAAR1 antagonist,TAAR1 ag
CC1CC(=O)Nc2ccccc2N1C(=O)CSc1nnnn1C(C)C (stereo unspecified),-12.9,-4.2,3.0,1.9,5.5,8.4
CC(NC(=O)Nc1ccc(Cl)c(Cl)c1)C(c1ccccc1)N1CCOCC1 (stereo unspecified),0.6,-21.4,-4.4,-10.2,9.4,57.0*
O=C(Nc1nc2c(s1)CCCC2)c1cc(-c2ccc3c(c2)OCO3)nc2ccccc12,-16.9,-14.8,nt,23.1,nt,nt
CCOC(=O)CC(=O)CSC1=C(C#N)C(c2ccccc2OC)CC(=O)N1 (stereo unspecified),-8.3,-16.4,-1.2,-4.5,-1.2,7.1
CCOC(=O)C(CC)Sc1ccc2nnc(CCNS(=O)(=O)c3ccccc3)n2n1 (stereo unspecified),-19.7,-17.4,-3.7,24.4,2.0,10.7
CC(=O)Nc1ccc(S[C@@H](CCN2CC[C@H](C(C)(C)C)CCC2=O)c2ccccc2)cc1,-21.7,-14.5,-3.8,10.5,48.7*,17.0
O=C(N/C(=C\c1ccc([N+](=O)[O-])cc1)C(=O)N1CCCCC1)c1ccccc1Br,-28.0,-30.6,-1.8,50.5*,16.8,2.1
O=C(c1cc(O)c(O)c([N+](=O)[O-])c1)c1ccccc1F,-9.5,-8.2,nt,38.8*,-22.9,4.5
O=C1/C(=N\S(=O)(=O)c2cccs2)C([n+]2cccc(Cc3ccccc3)c2)=C([O-])c2ccccc21,50.7*,33.1,nt,48.2*,nt,nt
C#CCSc1cc(C(F)(F)F)nc(-c2ccccn2)n1,-27.9,-34.1,-5.2,15.5,-5.2,0.2
Cc1ccc(S(=O)(=O)N(C(=O)c2ccco2)c2cc3sc(=O)oc3c3ccccc23)cc1,76.0*,61.5*,-1.4,10.1,-2.6,0.8
CCOc1ccc(OCc2ccc(C(=O)NN=Cc3ccc[nH]3)cc2)cc1,-2.3,-8.3,56.5*,17.8,-0.6,1.6
CC(C)(C)NS(=O)(=O)c1ccc(NC(=O)C2CC(=O)N(CCc3ccc(F)cc3)C2)cc1 (stereo unspecified),2.4,-7.1,-8.3,10.6,-9.6,5.5
Cc1nc(SCc2nc3ccccc3[nH]2)c2oc3cc(Br)ccc3c2n1,-11.0,26.8,0.9,48.2*,42.0,10.1
Cn1cc([C@]2(O)C(=O)Nc3ccc(OC(F)(F)F)cc32)c2ccccc21,nt,nt,-8.1,nt,39.5,41.2*
CC(C)OCCCNC(=O)CN1C(=O)/C(=C/c2ccccc2)Sc2ccccc21,-18.0,19.2,-2.8,69.4*,17.8,2.8
Cc1[nH]c2ccccc2c1C(=O)CSc1nc2ccccc2c(=O)n1CCCN1CCOCC1,8.2,-4.5,-0.8,22.3,71.3*,47.5*
CN1N=C(c2ccc(F)c(F)c2)CSC1=NCc1ccccc1,-22.1,-23.2,-1.3,13.8,-5.6,4.2
Cc1ccc(CNC(=O)c2ccc(Cn3nc(C)c(Cl)c3C)o2)cc1,-35.1,-35.3,0.6,13.2,0.7,-0.1
CCOC(=O)C1C(=O)C=C(c2ccc(C)cc2)CC1c1ccc([N+](=O)[O-])cc1 (stereo unspecified),nt,nt,-0.7,nt,2.9,-0.5
O=C(Cc1ccc(Cl)cc1)NCCc1c[nH]c2ccccc12,-8.5,-14.5,-8.1,10.9,4.3,3.4
CN(CC(=O)Nc1cccc(S(=O)(=O)N2CCCCC2)c1)Cc1ccc(F)cc1,9.5,22.5,-4.3,4.8,30.1,5.3
CCCCOC(=O)Cn1c(=O)oc2ccc(C)cc21,12.2,-2.0,nt,0.9,-16.1,-0.6
CCOP(=O)(OCC)C(Nc1ccccc1)c1ccc2c(c1)OCO2 (stereo unspecified),-20.5,-16.3,-4.4,20.5,-26.3,-1.4
Cc1c(Cc2ccc3c(c2)OCO3)sc(NC(=O)C2CC2)c1C(N)=O,11.6,-6.8,1.0,12.9,-15.6,12.9
SMILES,CHO parental Ca,OX1R antag-1,GalR3 antagonist,OX1R antag-2,TAAR1 antagonist,TAAR1 ag
O=C(CCN1C(=O)/C(=C\c2cccs2)SC1=S)Nc1ccccn1,-21.0,-14.7,-5.4,26.4,21.5,44.3*
Cc1cccc(Nc2nc(-c3ccccn3)cs2)n1,-5.2,19.7,-4.2,66.1*,25.9,8.3
CC1CC(C)(C)N2C(=O)C3(Nc4ccccc4S3)c3cccc1c32 (stereo unspecified),-16.0,-22.8,nt,7.9,nt,nt
CN(c1cccc(NC(=O)CN(c2ccc(Cl)c(Cl)c2)S(=O)(=O)c2ccccc2)c1)S(C)(=O)=O,-2.2,10.1,-1.5,30.8,57.3*,9.2
CC(=O)c1c(C)[nH]c(C(=O)OCC(=O)Nc2cccc(S(=O)(=O)N3CCCC3)c2)c1C,28.7,39.1*,-10.7,13.3,49.6*,14.5
CCC(=O)NC(c1ccco1)c1cc(Cl)c2ccccc2c1O (stereo unspecified),-16.3,23.1,-4.6,50.0*,0.6,10.5
Clc1ccccc1OCCNc1nc(NCC2CC2)nc2ccsc12,nt,nt,-8.1,nt,49.3*,8.6
Cc1ccccc1C(=O)Oc1cccc(Nc2ncnc3ccccc23)c1,60.6*,54.6*,-5.5,80.8*,52.8*,14.9
CCNC(=O)c1cc2c(=O)n3cccc(C)c3nc2n(CCc2ccccc2)c1=N,-1.9,-16.6,0.1,69.6,6.3,7.9
CC(C)(C)c1ccc(NC(=O)COC(=O)c2ccc([N+](=O)[O-])s2)cc1,-3.5,3.6,-3.5,34.4,5.8,2.1
O=C(CNC(=O)c1nc[nH]c1C(=O)N1CCNCC1)OCc1ccccc1,1.5,-4.1,-4.9,15.6,13.6,0.1
N=c1n(CC(=O)c2ccc(Br)cc2)c2ccccc2n1Cc1ccccc1,2.7,-26.0,-7.4,9.7,-4.0,37.9*
CCn1c(CNc2ccc(Cl)cc2)nnc1SCC(=O)OC1CCCCC1,-1.1,13.6,-5.1,34.4,11.0,10.3
CCOC(=O)/C(C#N)=C/Nc1ccccc1OC(F)(F)F,45.5*,-37.1,-3.0,11.1,-32.6,0.1
O=C(COC(=O)c1cncc(Br)c1)NCc1ccccc1Cl,-20.4,-19.1,-7.2,13.6,15.1,5.7
COc1ccc(N(C)S(=O)(=O)c2cccc(C(=O)Nc3nc4ccccc4[nH]3)c2)cc1,-0.7,-16.1,-6.3,20.2,54.7*,8.6
CCOC(=O)[C@@H]1[C@H]2COc3ccccc3[C@H]2N2C(=O)N(c3ccc(C(F)(F)F)cc3)C(=O)[C@]12C,46.0*,-16.0,-2.6,6.5,2.9,7.6
Cc1ccc(S(=O)(=O)N2Cc3ccccc3CC2C(=O)NC(C)(C)C)cc1 (stereo unspecified),-26.2,-18.6,-7.4,27.2*,-4.6,-1.3
O=S(=O)(NCC1CCCO1)c1cccc2nsnc12 (stereo unspecified),4.3,-2.9,-3.4,41.5*,0.0,10.7
Cc1ccc(NC(=O)C2CCN(S(=O)(=O)c3ccc4[nH]c(=O)ccc4c3)CC2)c(C)c1,-11.0,-32.7,1.2,4.4,-21.9,2.1
O=C(NCCc1ccccn1)c1c(-c2ccsc2)sc2ccccc12,-31.6,-21.6,-9.2,47.6*,-10.8,4.7
COc1ccc(NC(=O)c2ccccn2)cc1,-10.7,-7.7,nt,17.3,nt,nt
CSc1cccc(NC(=O)C2CCN(S(=O)(=O)c3ccc(F)cc3)CC2)c1,0.1,9.6,-7.2,11.2,42.6,17.5
C=CCOc1ccc2ccccc2c1CNCCCN1CCOCC1,-18.7,-32.5,-10.1,27.5,-1.7,6.9
